Results taken from ChEMBL document CHEMBL1150123, “Constituents of the twigs of Hernandia ovigera that inhibit the transformation of JB6 murine epidermal cells” (J Nat Prod, 2002).
≈ marks a conversion by molar mass, not a printed value.

Legend:
[1] = Inhibition of 12-O-tetradecanoylphorbol 13-acetate-induced transformation of mouse JB6 cells after 14 days by soft agar assay; type: functional, cell-based
[2] = Cytotoxicity against mouse JB6 cells after 3 days by trypan blue staining; type: cell-based; conditions: JB6, 72 h
How it was run: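 JB6 cells at 1×10^4 cells/mL were preincubated 24 h, then exposed to a range of test-compound concentrations for 3 days. Trypsinized cells were mixed with 0.4% trypan blue, and percent viability was scored microscopically.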

[3] = Ratio of IC50 for mouse JB6 cells to IC50 for inhibition of 12-O-tetradecanoylphorbol 13-acetate-induced transformation of mouse JB6 cells
How it was run: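 Ratio of two IC50s. The first is trypan blue cytotoxicity: JB6 cells, 24 h preincubation, 3-day exposure. The second is soft-agar transformation: TPA-sensitive P+ JB6 cells in 0.5% agar with TPA plus compound, triplicate wells, 14 days at 37 °C. Colonies of ≥15 cells were counted in three 0.25 cm² areas. Frequency is relative to TPA and 0.1% DMSO controls.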

SMILES | IC50 [1] | IC50 [2] | Ratio IC50 [3]
COc1cc([C@@H]2c3cc4c(cc3[C@H](OC(C)=O)[C@H]3COC(=O)[C@@H]23)OCO4)cc(OC)c1OC | 0.15 µg/mL (≈ 0.329 µM) | 1.2 µg/mL (≈ 2.63 µM) | 10
COc1cc(C[C@H]2C(=O)OC[C@@H]2Cc2cc(OC)c3c(c2)OCO3)cc(OC)c1OC | > 4 µg/mL |  | 
COc1cc(C[C@H]2C(=O)OC[C@@H]2Cc2ccc3c(c2)OCO3)cc(OC)c1OC | > 4 µg/mL |  | 
COc1cc2c(cc1OC)C(=O)N(C)CC2 | > 4 µg/mL |  | 

Now from value to compound, other results behind:

IC50 [1] | SMILES | IC50 [2] | Ratio IC50 [3]
> 4 µg/mL | COc1ccc([C@@H]2OC[C@@H]3[C@H]2CO[C@@H]3c2cc(OC)c(OC)c(OC)c2)cc1OC |  | 
> 4 µg/mL | COc1cc([C@@H]2c3c(cc4c(c3OC)OCO4)[C@H](OC(C)=O)[C@H]3COC(=O)[C@@H]23)cc(OC)c1OC |  | 
> 4 µg/mL | COc1cc([C@H]2OC[C@H]3[C@@H]2CO[C@@H]3c2cc(OC)c(OC)c(OC)c2)cc(OC)c1OC |  | 
> 4 µg/mL | COc1cc([C@@H]2OC[C@@H]3C(=O)OC[C@@H]32)cc(OC)c1OC [CARUILIGNAN C] |  | 
> 4 µg/mL | COc1cc([C@@H]2OC[C@H]3[C@@H]2CO[C@H]3c2cc(OC)c3c(c2)OCO3)cc(OC)c1OC [DIASESARTEMIN] |  | 
0.4 µg/mL (≈ 0.896 µM) | COc1cc([C@H]2OC[C@H]3[C@@H]2CO[C@H]3c2cc(OC)c(OC)c(OC)c2)cc(OC)c1OC [EPIYANGAMBIN] | 5.7 µg/mL (≈ 12.8 µM) | 10
